Converted amounts (≈) assume the structure as drawn.

The test system of one test is Mycobacterium tuberculosis. In words: Bactericidal activity against Mycobacterium tuberculosis H37Rv after 20 days. It is filed as functional. The conditions noted are these: 480 h. The method, boiled down: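 After the microdilution MIC run, 0.02 mL of H37Rv suspension from wells at MIC and higher concentrations was plated on 7H10 agar (7H11 also named). Viable counts were taken after 20 days at 37 °C. MBC is the lowest concentration that cut viable counts by at least 99% versus compound-free wells.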
Compound `Clc1cccc(-n2cc(CSc3nc4ccccc4s3)nn2)c1` registered an MBC of more than 64 µg/mL. Same read-out and setting: under `O=[N+]([O-])c1ccc(-n2cc(CSc3nc4ccccc4s3)nn2)cc1` stands 32 µg/mL (≈ 86.6 µM). Still for that read-out and setting: the figure for `O=[N+]([O-])c1cccc(-n2cc(CSc3nc4ccccc4s3)nn2)c1` is 64 µg/mL (≈ 173 µM); for `CC1(C)O[C@H]2OC(Cn3cc(CSc4nc5ccccc5s4)nn3)[C@@H]3OC(C)(C)O[C@@H]3[C@@H]2O1` (stereo partly drawn) it is 32 µg/mL (≈ 65.2 µM).

A further test has as its system Mycobacterium tuberculosis. In words: Antimycobacterial activity against Mycobacterium tuberculosis H37Rv after 2 to 3 weeks by broth microdilution assay. The format is functional.
Details: not given
The procedure, abridged:
(§1)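 M. tuberculosis H37Rv in broth microdilution. Compounds were first screened at one fixed concentration in triplicate, and actives went on to MIC determination. Plates were incubated 2–3 weeks at 37 °C in a CO₂ incubator. MIC was read visually as the absence of growth turbidity.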
(Broth dilution looks for growth in wells or tubes with falling amounts of substance.)
`O=C(CSc1nc2ccccc2s1)N1CCOCC1` returned an MIC of less than 128 µg/mL. In turn, `O=C(CSc1nc2ccccc2s1)N1CCCCC1` came in with an MIC of less than 128 µg/mL. Still for that read-out and setting: under `O=C(C(=O)N1CCCC1)c1c[nH]c2ccccc12` stands less than 128 µg/mL. The same measure, in the same setting: under `Clc1ccccc1-n1cc(CSc2nc3ccccc3s2)nn1` stands 16 µg/mL (≈ 44.6 µM); under `Clc1cccc(-n2cc(CSc3nc4ccccc4s3)nn2)c1`, 8 µg/mL (≈ 22.3 µM). For `Clc1ccc(-n2cc(CSc3nc4ccccc4s3)nn2)cc1`, the MIC was less than 128 µg/mL. The same measure, in the same setting: under `Fc1ccc(-n2cc(CSc3nc4ccccc4s3)nn2)cc1` stands less than 128 µg/mL; under `Brc1ccc(-n2cc(CSc3nc4ccccc4s3)nn2)cc1`, 16 µg/mL (≈ 39.7 µM). For the compound `O=[N+]([O-])c1ccc(-n2cc(CSc3nc4ccccc4s3)nn2)cc1`, the lowest concentration to inhibit growth (MIC) was 8 µg/mL (≈ 21.7 µM). Same read-out and setting: the figure for `O=[N+]([O-])c1cccc(-n2cc(CSc3nc4ccccc4s3)nn2)c1` is 8 µg/mL (≈ 21.7 µM); for `Cc1ccccc1-n1cc(CSc2nc3ccccc3s2)nn1` it is less than 128 µg/mL; for `CCOc1ccc(-n2cc(CSc3nc4ccccc4s3)nn2)cc1` it is less than 128 µg/mL. As for `c1ccc(-n2cc(CSc3nc4ccccc4s3)nn2)cc1`, the MIC was less than 128 µg/mL. Turning to `c1cncc(-n2cc(CSc3nc4ccccc4s3)nn2)c1`, the minimal inhibitory concentration (MIC) was found to be 16 µg/mL (≈ 49.2 µM).

In the case of `CC1(C)O[C@H]2OC(Cn3cc(CSc4nc5ccccc5s4)nn3)[C@@H]3OC(C)(C)O[C@@H]3[C@@H]2O1` (stereo partly drawn), the MIC was found to be 8 µg/mL (≈ 16.3 µM). `CC1(C)OCC(Cn2cc(CSc3nc4ccccc4s3)nn2)O1` (stereo not drawn) showed an MIC of less than 128 µg/mL. Still for that read-out and setting: under `CN1CCN(C(=O)C(=O)c2c[nH]c3ccccc23)CC1` stands less than 128 µg/mL; under `O=C(C(=O)N1CCSCC1)c1c[nH]c2ccccc12`, less than 128 µg/mL. Same read-out and setting: under `O=C(NN1CCOCC1)C(=O)c1c[nH]c2ccccc12` stands less than 128 µg/mL; under `O=C(NNC(=O)c1ccncc1)C(=O)c1c[nH]c2ccccc12`, 64 µg/mL (≈ 208 µM); under `O=C(CSc1nc2ccccc2s1)N1CCCC1`, less than 128 µg/mL.

The compound `CN1CCN(C(=O)CSc2nc3ccccc3s2)CC1` yielded an MIC of less than 128 µg/mL.

The compound `O=C(CSc1nc2ccccc2s1)N1CCSCC1` returned a minimum inhibitory concentration (MIC) of 64 µg/mL (≈ 206 µM). `O=C(CSc1nc2ccccc2s1)NN1CCOCC1` returned a minimal inhibitory concentration (MIC) of less than 128 µg/mL. Same read-out and setting: under `O=C(CSc1nc2ccccc2s1)Nc1ccc(F)cc1` stands 64 µg/mL (≈ 201 µM); under `O=C(CSc1nc2ccccc2s1)Nc1ccc(Br)cc1`, less than 128 µg/mL.

`O=C(CSc1nc2ccccc2s1)Nc1ccccn1`: 64 µg/mL (≈ 212 µM) was the least that counted as inhibitory (MIC). Turning to `O=C(CSc1nc2ccccc2s1)NCc1ccc(F)cc1`, the minimal inhibitory concentration (MIC) was less than 128 µg/mL. `O=C(CSc1nc2ccccc2s1)NNC(=O)c1ccncc1` registered an MIC of less than 128 µg/mL. `O=C(C(=O)N1CCOCC1)c1c[nH]c2ccccc12` had a minimum inhibitory concentration (MIC) of less than 128 µg/mL. On the same count and under the same terms, the figure for `O=C(C(=O)N1CCCCC1)c1c[nH]c2ccccc12` is less than 128 µg/mL; for `NNC(=O)c1ccncc1` [ISONIAZID] it is 0.125 µg/mL (≈ 0.911 µM); for `CO[C@H]1/C=C/O[C@@]2(C)Oc3c(C)c(O)c4c(O)c(c(/C=N/N5CCN(C)CC5)c(O)c4c3C2=O)NC(=O)/C(C)=C\C=C\[C@H](C)[C@H](O)[C@@H](C)[C@@H](O)[C@@H](C)[C@H](OC(C)=O)[C@@H]1C` [RIFAMPIN] it is 0.06 µg/mL (≈ 0.0729 µM).

The subject of another test is Mycobacterium tuberculosis. In words: Antimycobacterial activity against Mycobacterium tuberculosis. The format is functional.
Details: not given
The method, boiled down:
as §1
`CC1COC2(CCN(c3nc(=O)c4cc(C(F)(F)F)cc([N+](=O)[O-])c4s3)CC2)O1` (stereo not drawn) came in with a minimum inhibitory concentration (MIC) of 0.001 µg/mL (≈ 0.00232 µM).

In general, MBC refers to the smallest concentration meeting the test's criterion for killing. Read a high MBC as weaker bactericidal potency. For orientation: MIC means the least concentration at which growth counts as inhibited.

The values are drawn from ChEMBL document CHEMBL3124865, “Sulfur rich 2-mercaptobenzothiazole and 1,2,3-triazole conjugates as novel antitubercular agents” (2014).
